ChEMBL document CHEMBL3351244, “Structure based design of novel 6,5 heterobicyclic mitogen-activated protein kinase kinase (MEK) inhibitors leading to the discovery of imidazo[1,5-a] pyrazine G-479” (Bioorg Med Chem Lett, 2014)
Converted amounts (≈) assume the structure as drawn.

Experiments:
[1] = Antiproliferative activity against human HCT116 cells assessed as inhibition of cell proliferation after 72 hrs; assay type: functional, cell-based; settings: HCT-116, 72 h
Summary of the method: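 Cell proliferation measured after 72 h exposure in HCT116 and A375 cells; IC₅₀ reported.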

[2] = Lipophilicity, logD of the compound at pH 7.4; assay type: physicochemical; settings: buffer
[3] = Hepatic clearance in human liver microsomes; assay type: ADME
Summary of the method: (§1)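 Compounds incubated with liver microsomes from human, rat, mouse, dog and cynomolgus monkey to assess comparative metabolic stability; clearance expressed in mL/min/kg, with stable/moderate/labile designations assigned by set ranges.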

[4] = Hepatic clearance in rat liver microsomes; assay type: ADME; summary of the method: as §1
[5] = Hepatic clearance in mouse liver microsomes; assay type: ADME; summary of the method: as §1
[6] = Total clearance in rat at 1 mg/kg, iv or 5 mg/kg, po; assay type: ADME, organism-based; settings: in vivo
Rattus norvegicus [7] = assay: Dose normalized AUC in rat at 5 mg/kg, po; assay type: ADME, organism-based; set-up: dose 5 mg/kg, route oral; settings: in vivo
[8] = Oral bioavailability in rat at 5 mg/kg; assay type: ADME, organism-based; settings: in vivo
[9] = molecular target: Voltage-gated inwardly rectifying potassium channel KCNH2 (Homo sapiens, UniProt Q12809); assay: Inhibition of human ERG by patch clamp assay
Voltage-gated inwardly rectifying potassium channel KCNH2, sequence (Q12809 whole entry): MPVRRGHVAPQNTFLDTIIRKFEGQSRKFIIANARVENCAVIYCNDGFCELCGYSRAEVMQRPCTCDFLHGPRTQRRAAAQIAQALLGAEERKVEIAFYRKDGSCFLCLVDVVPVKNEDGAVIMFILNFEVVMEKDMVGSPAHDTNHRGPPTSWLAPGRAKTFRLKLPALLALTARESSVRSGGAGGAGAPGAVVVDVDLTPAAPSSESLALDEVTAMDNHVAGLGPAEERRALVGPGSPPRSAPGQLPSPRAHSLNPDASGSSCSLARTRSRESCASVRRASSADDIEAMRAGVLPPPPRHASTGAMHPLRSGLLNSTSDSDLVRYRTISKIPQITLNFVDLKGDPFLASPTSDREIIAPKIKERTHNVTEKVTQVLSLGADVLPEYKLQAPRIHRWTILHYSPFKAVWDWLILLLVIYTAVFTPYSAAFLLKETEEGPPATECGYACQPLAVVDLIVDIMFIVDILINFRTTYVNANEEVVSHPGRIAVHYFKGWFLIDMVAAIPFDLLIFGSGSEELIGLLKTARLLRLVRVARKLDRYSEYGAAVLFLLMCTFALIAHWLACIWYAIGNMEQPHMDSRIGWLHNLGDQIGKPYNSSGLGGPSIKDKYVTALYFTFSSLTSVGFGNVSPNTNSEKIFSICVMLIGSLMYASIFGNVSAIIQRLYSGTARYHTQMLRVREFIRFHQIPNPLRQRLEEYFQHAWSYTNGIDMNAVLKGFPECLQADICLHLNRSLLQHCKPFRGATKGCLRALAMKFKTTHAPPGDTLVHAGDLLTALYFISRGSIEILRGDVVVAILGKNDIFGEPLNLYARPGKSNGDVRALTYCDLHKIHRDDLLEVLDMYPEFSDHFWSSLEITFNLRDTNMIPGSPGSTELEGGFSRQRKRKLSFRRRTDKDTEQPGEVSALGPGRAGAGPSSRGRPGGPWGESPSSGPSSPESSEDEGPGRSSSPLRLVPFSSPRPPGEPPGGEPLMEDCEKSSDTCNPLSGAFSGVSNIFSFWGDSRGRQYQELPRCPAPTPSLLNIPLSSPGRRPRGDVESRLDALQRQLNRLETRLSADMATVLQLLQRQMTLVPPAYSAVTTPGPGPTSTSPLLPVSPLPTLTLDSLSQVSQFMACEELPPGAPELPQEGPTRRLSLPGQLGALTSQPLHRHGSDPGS

[10] = Dissociation constant, pKa of the compound by Sirius based assay; assay type: physicochemical
[11] = Thermodynamic solubility of the compound at pH 6.5; assay type: physicochemical; settings: buffer, read-out: Therm_solubility
Rattus norvegicus [12] = assay: Free clearance in rat at 1 mg/kg, iv or 5 mg/kg, po; assay type: ADME, organism-based; settings: in vivo
[13] = (§2) Permeability from apical to basolateral side in MDCK cells; assay type: ADME, cell-based, Canis lupus familiaris; settings: dog, read-out: permeability
[14] = (§3) Permeability from basolateral to apical side in MDCK cells; assay type: ADME, cell-based, Canis lupus familiaris; settings: dog, read-out: permeability
[15] = (§4) Efflux ratio in MDCK cells; assay type: ADME, cell-based, Canis lupus familiaris; settings: dog
Summary of the method: (§5)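 Efflux ratio derived as B–A permeability divided by A–B permeability across MDCK cell monolayers. Apparent permeabilities were measured in both directions and expressed in 10^-6 cm/s.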

[16] = Protein binding in human plasma; assay type: ADME, cell-free; settings: read-out: PPB (converted)
[17] = Protein binding in rat plasma; assay type: ADME, cell-free; settings: read-out: PPB (converted)
[18] = Protein binding in mouse plasma; assay type: ADME, cell-free; settings: read-out: PPB (converted)
A-375 = assay: cells; settings: Homo sapiens, A-375, 72 h
MDCK [19] = assay: as §2; assay type: ADME, cell-based, Canis lupus familiaris; settings: dog
MDCK [20] = assay: as §3; assay type: ADME, cell-based, Canis lupus familiaris; settings: dog
MDCK [21] = assay: as §4; assay type: ADME, cell-based, Canis lupus familiaris; settings: dog; summary of the method: as §5
Cytochrome P450 2C9 = Cytochrome P450 2C9 (Homo sapiens, UniProt P11712); assay: Inhibition of CYP2C9 (unknown origin); assay type: ADME
Cytochrome P450 2C9, sequence (P11712 whole entry): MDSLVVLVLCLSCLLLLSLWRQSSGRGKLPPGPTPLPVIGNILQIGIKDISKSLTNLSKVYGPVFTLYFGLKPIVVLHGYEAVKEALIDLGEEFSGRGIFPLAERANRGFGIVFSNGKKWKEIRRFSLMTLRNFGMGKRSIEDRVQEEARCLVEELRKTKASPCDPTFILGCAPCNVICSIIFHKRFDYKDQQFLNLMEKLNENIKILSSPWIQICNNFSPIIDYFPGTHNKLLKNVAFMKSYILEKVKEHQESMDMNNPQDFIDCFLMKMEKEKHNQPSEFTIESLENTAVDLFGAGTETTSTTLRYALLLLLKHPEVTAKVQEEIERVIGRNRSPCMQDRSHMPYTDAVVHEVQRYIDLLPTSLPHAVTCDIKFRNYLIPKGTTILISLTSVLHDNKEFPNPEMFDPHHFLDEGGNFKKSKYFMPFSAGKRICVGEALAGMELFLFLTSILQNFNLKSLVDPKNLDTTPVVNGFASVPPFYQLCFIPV

Cytochrome P450 2C19 = Cytochrome P450 2C19 (Homo sapiens, UniProt P33261); assay: Inhibition of CYP2C19 (unknown origin); assay type: ADME
Cytochrome P450 2C19, sequence (P33261 whole entry): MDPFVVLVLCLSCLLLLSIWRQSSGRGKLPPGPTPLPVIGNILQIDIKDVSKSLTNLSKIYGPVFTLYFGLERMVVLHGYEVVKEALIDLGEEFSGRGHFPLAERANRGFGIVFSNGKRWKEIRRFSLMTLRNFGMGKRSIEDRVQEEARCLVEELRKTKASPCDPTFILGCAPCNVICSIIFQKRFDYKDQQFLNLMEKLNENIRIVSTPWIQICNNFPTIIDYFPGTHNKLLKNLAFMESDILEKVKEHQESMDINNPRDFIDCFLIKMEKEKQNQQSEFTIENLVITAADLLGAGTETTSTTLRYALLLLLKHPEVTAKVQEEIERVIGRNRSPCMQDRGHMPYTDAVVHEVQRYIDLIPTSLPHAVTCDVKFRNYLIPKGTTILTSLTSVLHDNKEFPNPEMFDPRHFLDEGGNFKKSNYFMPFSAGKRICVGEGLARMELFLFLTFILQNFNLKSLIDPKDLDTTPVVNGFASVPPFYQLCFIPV

Cytochrome P450 3A4 [22] = molecular target: T1, Cytochrome P450 3A4 (Homo sapiens, UniProt P08684); assay: Inhibition of CYP3A4 (unknown origin) using midazolam substrate; assay type: ADME
T1 sequence (P08684 whole entry): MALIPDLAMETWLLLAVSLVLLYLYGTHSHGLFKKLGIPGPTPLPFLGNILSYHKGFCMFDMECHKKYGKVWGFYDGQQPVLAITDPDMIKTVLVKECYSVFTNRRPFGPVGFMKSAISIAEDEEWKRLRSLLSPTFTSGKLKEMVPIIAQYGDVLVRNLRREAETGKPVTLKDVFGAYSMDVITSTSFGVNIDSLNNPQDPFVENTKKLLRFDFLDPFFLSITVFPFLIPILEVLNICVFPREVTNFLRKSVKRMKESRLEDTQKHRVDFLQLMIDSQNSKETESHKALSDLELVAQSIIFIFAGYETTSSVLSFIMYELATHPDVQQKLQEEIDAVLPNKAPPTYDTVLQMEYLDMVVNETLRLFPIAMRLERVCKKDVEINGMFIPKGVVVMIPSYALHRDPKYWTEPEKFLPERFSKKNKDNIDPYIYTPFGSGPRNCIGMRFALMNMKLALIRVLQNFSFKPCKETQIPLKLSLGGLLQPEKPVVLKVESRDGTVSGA

Cytochrome P450 3A4 [23] = molecular target: T1, Cytochrome P450 3A4; assay: Inhibition of CYP3A4 (unknown origin) using testosterone substrate; assay type: ADME
Cytochrome P450 2D6 = Cytochrome P450 2D6 (Homo sapiens, UniProt P10635); assay: Inhibition of CYP2D6 (unknown origin); assay type: ADME
Cytochrome P450 2D6, sequence (P10635 whole entry): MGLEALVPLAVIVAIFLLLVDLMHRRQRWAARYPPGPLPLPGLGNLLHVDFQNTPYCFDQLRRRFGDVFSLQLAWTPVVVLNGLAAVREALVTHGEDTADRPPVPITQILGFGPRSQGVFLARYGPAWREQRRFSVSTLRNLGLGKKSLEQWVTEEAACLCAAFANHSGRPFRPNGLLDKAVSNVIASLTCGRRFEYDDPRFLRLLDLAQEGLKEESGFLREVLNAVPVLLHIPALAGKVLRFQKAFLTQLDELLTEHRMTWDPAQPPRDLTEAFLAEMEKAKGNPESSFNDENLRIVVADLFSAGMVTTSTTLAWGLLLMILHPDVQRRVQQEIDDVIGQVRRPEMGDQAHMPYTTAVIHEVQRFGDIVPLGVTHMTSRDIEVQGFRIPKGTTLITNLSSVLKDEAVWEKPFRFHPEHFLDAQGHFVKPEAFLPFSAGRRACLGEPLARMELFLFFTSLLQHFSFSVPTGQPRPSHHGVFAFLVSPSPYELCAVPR

Cytochrome P450 1A2 = molecular target: T2, Cytochrome P450 1A2 (Homo sapiens, UniProt P05177); assay: Inhibition of CYP1A2 (unknown origin); assay type: ADME
T2 sequence (P05177 whole entry): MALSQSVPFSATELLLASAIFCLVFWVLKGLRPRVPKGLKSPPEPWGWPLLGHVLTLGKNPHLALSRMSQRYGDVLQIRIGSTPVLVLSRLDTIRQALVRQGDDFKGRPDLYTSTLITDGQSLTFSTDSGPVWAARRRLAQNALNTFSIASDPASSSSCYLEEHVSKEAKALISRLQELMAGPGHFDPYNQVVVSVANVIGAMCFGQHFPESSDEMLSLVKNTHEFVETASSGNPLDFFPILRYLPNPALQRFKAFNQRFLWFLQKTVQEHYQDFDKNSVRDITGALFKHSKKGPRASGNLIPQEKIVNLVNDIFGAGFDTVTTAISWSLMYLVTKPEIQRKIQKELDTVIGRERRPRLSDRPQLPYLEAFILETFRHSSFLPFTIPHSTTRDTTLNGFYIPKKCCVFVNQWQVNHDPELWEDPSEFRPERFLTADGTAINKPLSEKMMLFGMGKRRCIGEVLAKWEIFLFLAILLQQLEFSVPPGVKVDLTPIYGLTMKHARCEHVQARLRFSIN

[24] = Hepatic clearance in dog liver microsomes; assay type: ADME, Canis lupus familiaris; summary of the method: as §1
[25] = Hepatic clearance in cynomolgus monkey liver microsomes; assay type: ADME, Macaca fascicularis; summary of the method: as §1
[26] = Half life in rat at 1 mg/kg, iv or 5 mg/kg, po; assay type: ADME, organism-based; settings: in vivo
[27] = Volume of distribution at steady state in rat at 1 mg/kg, iv or 5 mg/kg, po; assay type: ADME, organism-based; settings: in vivo, read-out: Vdss
Plasma [28] = assay: Stability in rat plasma at 5 mg/kg, po; assay type: ADME, organism-based; set-up: dose 5 mg/kg, route oral; settings: in vivo
Plasma [29] = assay: Drug metabolism rat plasma assessed as metabolite formation at 5 mg/kg, po; assay type: ADME, organism-based; set-up: dose 5 mg/kg, route oral; settings: in vivo
[30] = AUC in rat at 1 mg/kg, iv or 5 mg/kg, po; assay type: ADME, organism-based; settings: plasma
[31] = molecular target: Dual specificity mitogen-activated protein kinase kinase 1 (Homo sapiens, UniProt Q02750); assay: Inhibition of MEK1 (unknown origin) by HTRF assay
Dual specificity mitogen-activated protein kinase kinase 1, sequence (Q02750 whole entry): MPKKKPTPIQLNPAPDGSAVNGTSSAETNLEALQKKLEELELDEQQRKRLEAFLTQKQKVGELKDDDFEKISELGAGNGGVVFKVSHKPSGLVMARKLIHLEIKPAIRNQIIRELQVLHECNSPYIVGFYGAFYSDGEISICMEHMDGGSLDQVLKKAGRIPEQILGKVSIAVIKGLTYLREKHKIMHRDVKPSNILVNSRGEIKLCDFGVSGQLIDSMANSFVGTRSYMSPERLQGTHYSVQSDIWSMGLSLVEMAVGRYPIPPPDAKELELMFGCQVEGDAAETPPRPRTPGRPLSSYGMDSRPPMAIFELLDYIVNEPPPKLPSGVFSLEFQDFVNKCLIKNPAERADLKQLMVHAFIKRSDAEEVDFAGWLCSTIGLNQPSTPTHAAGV

Compound: O=C(NOCCO)c1ncc2cncn2c1Nc1ccc(I)cc1F
- EC50 [1]: 0.12 µM
- logD [2]: 2.1
- CLhep predicted [3]: 11 mL/min/kg
- CLhep predicted [4]: 41 mL/min/kg
- CLhep predicted [5]: 54 mL/min/kg
- clearance [6]: 48 mL/min/kg
- AUC/dose (Rattus norvegicus [7]): 1.48 µM·h
- bioavailability [8]: 38%
- IC50 [9]: 3.3 µM
- pKa [10]: 2.03
- solubility thermodynamic [11]: 150 µg/mL (≈ 328 µM)
- CL free (Rattus norvegicus [12]): 600 mL/min/kg
- Papp A→B [13]: 19.7 ×10⁻⁶ cm/s
- Papp B→A [14]: 14 ×10⁻⁶ cm/s
- efflux ratio [15]: 0.7
- fraction unbound [16]: 0.09
- fraction unbound [17]: 0.08
- fraction unbound [18]: 0.11
- EC50 (A-375): 0.008 µM

Compound: C[C@H](CO)CONC(=O)c1ncc2cncn2c1Nc1ccc(I)cc1F
- EC50 [1]: 0.107 µM
- CLhep predicted [3]: 8 mL/min/kg
- CLhep predicted [4]: 19 mL/min/kg
- CLhep predicted [5]: 29 mL/min/kg
- clearance [6]: 12 mL/min/kg
- AUC/dose (Rattus norvegicus [7]): 9.2 µM·h
- bioavailability [8]: 65%
- IC50 [9]: 14 µM
- solubility thermodynamic [11]: 12 µg/mL (≈ 24.7 µM)
- CL free (Rattus norvegicus [12]): 92 mL/min/kg
- permeability (MDCK [19]): 7.9 ×10⁻⁶ cm/s
- permeability (MDCK [20]): 8.7 ×10⁻⁶ cm/s
- Ratio (MDCK [21]): 1.3
- fraction unbound [16]: 0.14
- fraction unbound [17]: 0.13
- fraction unbound [18]: 0.13
- EC50 (A-375): 0.007 µM

Compound: C[C@H](O)CONC(=O)c1ncc2cncn2c1Nc1ccc(I)cc1F
- EC50 [1]: 0.052 µM
- CLhep predicted [3]: 10 mL/min/kg
- CLhep predicted [4]: 44 mL/min/kg
- CLhep predicted [5]: 56 mL/min/kg
- clearance [6]: 44 mL/min/kg
- AUC/dose (Rattus norvegicus [7]): 0.61 µM·h
- bioavailability [8]: 15%
- solubility thermodynamic [11]: 48 µg/mL (≈ 102 µM)
- CL free (Rattus norvegicus [12]): 800 mL/min/kg
- fraction unbound [16]: 0.1
- fraction unbound [17]: 0.055
- fraction unbound [18]: 0.09
- EC50 (A-375): 0.005 µM

Compound: O=C(NOCCO)c1ccc2cnsc2c1Nc1ccc(I)cc1F
- EC50 [1]: 0.044 µM
- logD [2]: 3.1
- IC50 (Cytochrome P450 2C9): 1.3 µM
- IC50 (Cytochrome P450 2C19): 1.8 µM
- IC50 (Cytochrome P450 3A4 [22]): 9 µM
- IC50 (Cytochrome P450 3A4 [23]): 9 µM
- IC50 (Cytochrome P450 2D6): > 10 µM
- IC50 (Cytochrome P450 1A2): > 10 µM

Compound: O=C(NOCCO)c1ccc2cncn2c1Nc1ccc(I)cc1F [GDC-0623]
- EC50 [1]: 0.051 µM
- logD [2]: 2.1
- IC50 (Cytochrome P450 2C9): > 10 µM
- IC50 (Cytochrome P450 2C19): > 10 µM
- IC50 (Cytochrome P450 3A4 [22]): > 10 µM
- IC50 (Cytochrome P450 3A4 [23]): > 10 µM
- IC50 (Cytochrome P450 2D6): > 10 µM
- IC50 (Cytochrome P450 1A2): > 10 µM
- CLhep predicted [3]: 14 mL/min/kg
- CLhep predicted [4]: 38 mL/min/kg
- CLhep predicted [5]: 64 mL/min/kg
- CLhep predicted [24]: 12 mL/min/kg
- CLhep predicted [25]: 30 mL/min/kg
- clearance [6]: 13.2 mL/min/kg
- half-life [26]: 1.7 h
- Vd [27]: 0.5 L/kg
- AUC/dose (Rattus norvegicus [7]): 20 µM·h
- bioavailability [8]: 100%
- IC50 [9]: 4.4 µM
- pKa [10]: 4.3
- solubility thermodynamic [11]: 41 µg/mL (≈ 89.9 µM)
- CL free (Rattus norvegicus [12]): 1320 mL/min/kg
- Papp A→B [13]: 6.2 ×10⁻⁶ cm/s
- Papp B→A [14]: 16.5 ×10⁻⁶ cm/s
- efflux ratio [15]: 2.6
- fraction unbound [16]: 0.005
- fraction unbound [17]: 0.01
- fraction unbound [18]: 0.06
- Stability (Plasma [28]): 82%
- Drug metabolism (Plasma [29]): metabolite_detected
- EC50 (A-375): 0.004 µM

Compound: O=C(NOCCO)c1ccn2cncc2c1Nc1ccc(I)cc1F
- EC50 [1]: 0.035 µM
- logD [2]: 2.1
- IC50 (Cytochrome P450 2C9): 7.3 µM
- IC50 (Cytochrome P450 2C19): 16 µM
- IC50 (Cytochrome P450 3A4 [22]): > 10 µM
- IC50 (Cytochrome P450 3A4 [23]): > 10 µM
- IC50 (Cytochrome P450 2D6): > 10 µM
- IC50 (Cytochrome P450 1A2): > 10 µM
- CLhep predicted [3]: 15 mL/min/kg
- CLhep predicted [4]: 40 mL/min/kg
- CLhep predicted [5]: 75 mL/min/kg
- CLhep predicted [24]: 23 mL/min/kg
- CLhep predicted [25]: 38 mL/min/kg
- clearance [6]: 14 mL/min/kg
- half-life [26]: 0.9 h
- Vd [27]: 0.46 L/kg
- AUC/dose (Rattus norvegicus [7]): 37 µM·h
- bioavailability [8]: 37%
- AUC [30]: 6 µM·h
- IC50 [9]: 2.1 µM
- solubility thermodynamic [11]: 110 µg/mL (≈ 241 µM)
- CL free (Rattus norvegicus [12]): 636 mL/min/kg
- Papp A→B [13]: 20.4 ×10⁻⁶ cm/s
- Papp B→A [14]: 14 ×10⁻⁶ cm/s
- efflux ratio [15]: 0.7
- fraction unbound [16]: 0.015
- fraction unbound [17]: 0.022
- fraction unbound [18]: 0.049
- EC50 (A-375): 0.002 µM

Compound: O=C(NOCCO)c1cc(F)c2cncn2c1Nc1ccc(I)cc1F
- EC50 [1]: 0.14 µM
- IC50 (Cytochrome P450 2C9): 1.2 µM
- clearance [6]: 3.3 mL/min/kg
- half-life [26]: 3.6 h
- AUC/dose (Rattus norvegicus [7]): 41 µM·h
- CL free (Rattus norvegicus [12]): 55 mL/min/kg
- fraction unbound [17]: 0.03

Compound: O=C(NOCCO)c1oc2ccncc2c1Nc1ccc(I)cc1F
- IC50 [31]: 0.012 µM
- EC50 [1]: 0.12 µM
- logD [2]: 3.1
- IC50 (Cytochrome P450 2C9): > 10 µM
- IC50 (Cytochrome P450 2C19): > 10 µM
- IC50 (Cytochrome P450 3A4 [22]): > 10 µM
- IC50 (Cytochrome P450 3A4 [23]): > 10 µM
- IC50 (Cytochrome P450 2D6): > 10 µM
- IC50 (Cytochrome P450 1A2): > 10 µM
- EC50 (A-375): 0.025 µM
